Data: ChEMBL document CHEMBL3217620, “Relative impact of 3- and 5-hydroxyl groups of cytosporone B on cancer cell viability” (Medchemcomm, 2013)
Active and inactive are the calls of the source. The rule behind the calls is not given here.

Columns and labels:
NCI-H460 [1] = assay: Induction of apoptosis in human H460 cells assessed as chromatin condensation at 10 uM after 8 hrs by relative to control; assay type: functional
Outline: (§1)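 H460 cells in serum-free RPMI-1640 on coverslips, attached 12 h, given 10 μM compound for 8 h. Fixed in 3.7% paraformaldehyde, permeabilized in 0.3% Triton X-100/PBS, blocked in 3% BSA, DAPI-stained and viewed by fluorescence microscopy. Cells with nuclear fragmentation and/or chromatin condensation scored in 300-cell fields; mean of triplicates ± SD.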

NCI-H460 [2] = assay: Induction of apoptosis in human H460 cells assessed as PARP cleavage at 10 uM after 8 hrs by SDS-PAGE; assay type: functional, cell-based
Outline: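 H460 cells in serum-free RPMI-1640, attached 12 h, then given 10 μM compound for 8 h. Lysed in Tris-HCl pH 7.9 buffer with NaCl, EDTA, Triton X-100 and protease inhibitors. Run on 12% SDS-PAGE, blotted to nitrocellulose, probed overnight at 4 °C with rabbit polyclonal anti-PARP, then HRP anti-rabbit IgG. ECL detection; β-actin reprobe as loading control.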

[3] = Cytotoxicity against human H460 cells after 48 hrs by MTT assay; assay type: functional, cell-based; conditions: NCI-H460, 48 h
LNCaP [4] = assay: Cytotoxicity against human LNCAP cells after 72 hrs by MTT assay; assay type: functional, cell-based
Outline: (§2)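 LNCaP cells at 5×10^3/well in RPMI-1640 with 10% FBS, attached 24 h. Treated 72 h with compound at 1–20 µM or DMSO alone (0.2% final). Viability by MTT per kit protocol. Points are means of six replicates ± SD; IC₅₀ interpolated from dose–response curves.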

NCI-H460 [5] = assay: Induction of apoptosis in human H460 cells assessed as DNA fragmentation at 10 uM after 8 hrs by DAPI staining-based confocal microscopy relative to control; assay type: functional; outline: as §1
[6] = Cytotoxicity against human H460 cells assessed as cell viability at 10 uM after 72 hrs by MTT assay; assay type: functional; conditions: NCI-H460, 72 h, read-out: Activity
Outline: (§3)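 NCI-H460 NSCLC cells, […] exponentially growing cells/well, seeded and left overnight. Compound added at 0.1, 1.0 and 10 μM (vehicle DMSO, 0.1% final) in RPMI-1640 with 10% FBS for 72 h. MTT then added at 0.5 mg/mL for 4 h, formazan dissolved in DMSO, absorbance read at 490 nm.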

LNCaP [7] = assay: Cytotoxicity against human LNCAP cells at 20 uM after 72 hrs by MTT assay; assay type: functional; outline: as §2
LNCaP [8] = assay: Cytotoxicity against human LNCAP cells after 72 hrs; assay type: functional, cell-based
[9] = biological target: Nuclear receptor subfamily 4immunitygroup A member 1 (Homo sapiens) (UniProt P22736); assay: Induction of translocation of NR4A1 from nucleus to cytoplasm in human H460 cells at 10 uM after 8 hrs by DAPI staining-based confocal microscopy relative to control; assay type: cell-based
Outline: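 Serum-starved H460 cells grown overnight on coverslips, treated 8 h with 10 µM compound or vehicle. Fixed (3.7% paraformaldehyde), permeabilized (0.3% Triton X-100, 10 min), blocked in 3% BSA. Stained with rabbit monoclonal anti-NR4A1 and Alexa Fluor 594 anti-rabbit IgG, nuclei with DAPI. Overlaid confocal images used to judge NR4A1 localization.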

[10] = Cytotoxicity against human H460 cells after 72 hrs by MTT assay; assay type: functional, cell-based; conditions: NCI-H460, 72 h; outline: as §3
[11] = Cytotoxicity against human H460 cells at 20 uM after 72 hrs by MTT assay; assay type: functional; conditions: NCI-H460, 72 h
[12] = biological target: Nuclear receptor subfamily 4immunitygroup A member 1 (Homo sapiens) (UniProt P22736); assay: Binding affinity to human recombinant N-terminal His6-tagged NR4A1 LBD expressed in Escherichia coli BL21 at 50 uM by NMR spectroscopy
[13] = biological target: Nuclear receptor subfamily 4immunitygroup A member 1 (Homo sapiens) (UniProt P22736); assay: Binding affinity to human recombinant N-terminal His6-tagged NR4A1 LBD expressed in Escherichia coli BL21 by isothermal titration calorimetry
BGC-823 [14] = assay: Induction of apoptosis in human BGC823 cells assessed as procaspase9 cleavage at 15.5 uM after 48 hrs; assay type: functional
BGC-823 [15] = assay: Induction of apoptosis in human BGC823 cells assessed as mitochondrial cytochrome c release at 15.5 uM after 48 hrs; assay type: functional
[16] = biological target: Nuclear receptor subfamily 4immunitygroup A member 1 (Homo sapiens) (UniProt P22736); assay: Binding affinity to NR4A1 (unknown origin) at 0.1 uM by luciferase reporter gene assay relative to control
[17] = biological target: Nuclear receptor subfamily 4immunitygroup A member 1 (Homo sapiens) (UniProt P22736); assay: Binding affinity to human recombinant N-terminal His6-tagged NR4A1 LBD expressed in Escherichia coli BL21 at 100 uM by NMR spectroscopy
BGC-823 [18] = assay: Induction of apoptosis in human BGC823 cells assessed as nuclear DNA condensation at 15.5 uM after 48 hrs; assay type: functional

Chain of Nuclear receptor subfamily 4immunitygroup A member 1 (Homo sapiens) (P22736 whole entry, the tested form may be a part): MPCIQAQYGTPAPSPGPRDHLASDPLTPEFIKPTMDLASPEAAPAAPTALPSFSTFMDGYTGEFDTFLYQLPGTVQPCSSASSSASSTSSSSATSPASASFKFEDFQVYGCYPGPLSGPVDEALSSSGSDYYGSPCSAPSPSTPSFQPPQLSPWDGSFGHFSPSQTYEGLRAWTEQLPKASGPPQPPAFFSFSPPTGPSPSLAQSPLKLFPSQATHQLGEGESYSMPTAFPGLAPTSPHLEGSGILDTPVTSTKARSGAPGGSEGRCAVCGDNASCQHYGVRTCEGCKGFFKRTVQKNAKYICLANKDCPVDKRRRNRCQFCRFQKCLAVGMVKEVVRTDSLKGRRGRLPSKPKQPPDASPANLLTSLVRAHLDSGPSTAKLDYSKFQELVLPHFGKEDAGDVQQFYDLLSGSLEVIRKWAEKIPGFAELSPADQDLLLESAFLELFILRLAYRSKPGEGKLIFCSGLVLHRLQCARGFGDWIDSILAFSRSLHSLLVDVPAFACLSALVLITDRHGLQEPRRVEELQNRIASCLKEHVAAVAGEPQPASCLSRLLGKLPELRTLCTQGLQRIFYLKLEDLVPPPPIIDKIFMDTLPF

| SMILES | fold change (FC) (NCI-H460 [1]) | Activity (NCI-H460 [2]) | IC50 [3] [µM] | IC50 (LNCaP [4]) [µM] | fold change (FC) (NCI-H460 [5]) | viability at 10 µM [6] [%] | inhibition at 20 µM (LNCaP [7]) [%] | IC50 (LNCaP [8]) [µM] | Activity [9] | IC50 [10] [µM] | inhibition at 20 µM [11] [%] | Activity [12] | Activity [13] | Activity (BGC-823 [14]) [%] | Activity (BGC-823 [15]) [%] | Ratio [16] | Activity [17] | Activity (BGC-823 [18]) [%] |
| --- | --- | --- | --- | --- | --- | --- | --- | --- | --- | --- | --- | --- | --- | --- | --- | --- | --- | --- |
| FC(F)(F)c1ccc(C(c2c[nH]c3ccccc23)c2c[nH]c3ccccc23)cc1 | 3.7 | Active | 7.7 | 9.7 | 3.7 | 90 | 97 | 5 | Active | 4.6 | – | – | – | – | – | – | – | – |
| CCCCCCCC(=O)c1c(CC(=O)OCC)cc(OC)cc1OC | – | Active | – | – | – | 24 | 14 | – | inactive | > 20 | 11 | inactive | inactive | – | – | – | – | – |
| CCCCCCCC(=O)c1c(O)cc(O)cc1CC(=O)OCC [CYTOSPORONE B] | 4.4 | Active | – | 13.4 | 4.4 | 50 | 76 | – | Active | 15.3 | 88 | – | – | 63 | 63 | 12.5 | Active | 63 |
| CCCCCCCC(=O)c1c(O)cc(OC)cc1CC(=O)OCC | 5.1 | Active | – | 11.4 | 5.1 | 22 | 80 | – | Active | 15.9 | 75 | Active | – | – | – | – | – | – |
